The text below walks through data of ChEMBL document CHEMBL1137671, “Synthesis of 1-(2,6-dichlorophenyl)-3-methylene-1,3-dihydro-indol-2-one derivatives and in vitro anticancer evaluation against SW620 colon cancer cell line” (Eur J Med Chem, 2009).

In brackets after ≈: the same amount, converted by molar mass. Some results are limits rather than exact numbers.

Test system in one experiment: not listed separately
Put plainly: Inhibition of FGFR autophosphorylation.
Settings: not given
With `O=CN1CCN(c2ccc(/C=C3\C(=O)Nc4ccccc43)cc2)CC1`, it took 10 µM to reach half-maximal inhibition (IC50).

Turning to `Cc1c[nH]c(/C=C2\C(=O)Nc3ccccc32)c1CCC(=O)O`, the half-inhibitory concentration (IC50) – broadly, the midpoint of a concentration-inhibition curve – stood at 10 µM.

The subject of a further experiment is SW-620. Put plainly: Cytotoxicity against human SW620 cells after 3 days by MTT assay. It is filed as functional. Particulars: SW-620, 72 h, read-out: ED50 (the source's name). A digest of the protocol:
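SW620 human colon cancer cells seeded at 10,000 per well and exposed to 1-100 µM for 72 h in a CO₂ incubator, with untreated controls. Then 125 µg MTT per well for 3 h, followed by lysis in 10% SDS-0.01 N HCl. Absorbance was read at 540 nm. % cytotoxicity = (1 − (treated − blank)/control) × 100.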
Turning to `O=C1/C(=C\c2cccc3ccccc23)c2ccccc2N1c1c(Cl)cccc1Cl`, the EC50 was more than 100 µg/mL.

Take `O=C1/C(=C/c2cc3ccccc3nc2Cl)c2ccccc2N1c1c(Cl)cccc1Cl`: the EC50 amounted to 25 µg/mL (≈ 55.3 µM).

`O=C1/C(=C/c2ccc(Cl)cc2)c2ccccc2N1c1c(Cl)cccc1Cl`: the EC50 turned out to be 100 µg/mL (≈ 250 µM).

Consider `O=C1/C(=C/c2ccc(Cl)cc2Cl)c2ccccc2N1c1c(Cl)cccc1Cl`, for which the EC50 amounted to 2 µg/mL (≈ 4.6 µM).

With `O=C1Cc2ccccc2N1c1c(Cl)cccc1Cl`, the EC50 is more than 100 µg/mL.

As for `O=C1/C(=C/c2ccccc2[N+](=O)[O-])c2ccccc2N1c1c(Cl)cccc1Cl`, the EC50 was found to be 90 µg/mL (≈ 219 µM).

In the case of `COc1ccc(/C=C2/C(=O)N(c3c(Cl)cccc3Cl)c3ccccc32)cc1`, the EC50 was more than 100 µg/mL.

On to `O=C1/C(=C/c2cccc(Oc3ccccc3)c2)c2ccccc2N1c1c(Cl)cccc1Cl`, for which the EC50 came out at 50 µg/mL (≈ 109 µM).

With `COc1ccc(/C=C2/C(=O)N(c3c(Cl)cccc3Cl)c3ccccc32)cc1OC`, the EC50 is 50 µg/mL (≈ 117 µM).

On to `CN(C)c1ccc(/C=C2/C(=O)N(c3c(Cl)cccc3Cl)c3ccccc32)cc1`, for which the EC50 is more than 100 µg/mL.

As for `O=C1/C(=C/c2c(Cl)cccc2Cl)c2ccccc2N1c1c(Cl)cccc1Cl`, the EC50 was more than 100 µg/mL.

Regarding `O=C1/C(=C/c2ccccc2)c2ccccc2N1c1c(Cl)cccc1Cl`, the EC50 was found to be 100 µg/mL (≈ 273 µM).

For the molecule `O=C1/C(=C/c2cccc(Cl)c2)c2ccccc2N1c1c(Cl)cccc1Cl`, the EC50 turned out to be 50 µg/mL (≈ 125 µM).

Turning to `Cc1ccc2cc(/C=C3/C(=O)N(c4c(Cl)cccc4Cl)c4ccccc43)c(Cl)nc2c1C`, the EC50 was more than 100 µg/mL.

Consider `O=C1/C(=C/c2ccco2)c2ccccc2N1c1c(Cl)cccc1Cl`, for which the EC50 is more than 100 µg/mL.

With `Cc1ccc2nc(Cl)c(/C=C3/C(=O)N(c4c(Cl)cccc4Cl)c4ccccc43)cc2c1`, the EC50 was determined as 40 µg/mL (≈ 85.9 µM).

In the case of `O=C1/C(=C/c2ccccc2Cl)c2ccccc2N1c1c(Cl)cccc1Cl`, the EC50 is 15 µg/mL (≈ 37.4 µM).

On to `O=C1/C(=C/c2ccc(O)cc2)c2ccccc2N1c1c(Cl)cccc1Cl`, for which the EC50 was 50 µg/mL (≈ 131 µM).

In the case of `O=C1/C(=C/c2ccc(F)cc2)c2ccccc2N1c1c(Cl)cccc1Cl`, the EC50 is 5 µg/mL (≈ 13 µM).
